Published values collected from several papers.
Compare with care: the assays were run in different laboratories.
Effect on: cell growth or viability

SMILES	cell line	test	setting	IC50
CC(C(=O)n1nnc2ccccc21)c1cccc(C(OC(=O)n2nnc3ccccc32)c2ccccc2)c1 (stereo not shown)	L1210	–	48 h	38 µM
C[C@H]1O[C@@H](O[C@H]2[C@@H](O)C[C@H](O[C@H]3[C@@H](O)C[C@H](O[C@H]4CC[C@@]5(C)[C@H](CC[C@@H]6[C@@H]5C[C@@H](O)[C@]5(C)[C@@H](C7=CC(=O)OC7)CC[C@]65O)C4)O[C@@H]3C)O[C@@H]2C)C[C@H](O)[C@@H]1O	GISTT1	resazurin	72 h	0.16 µM
C[C@@H]1C[C@@]2(N=CCS2)[C@]2(O)O[C@@H]3C[C@@]4(C=O)[C@@H](CC[C@@H]5[C@@H]4CC[C@]4(C)[C@@H](C6=CC(=O)OC6)CC[C@]54O)C[C@H]3O[C@@H]2O1	L6	resazurin	72 h	6.17 µM
CC(C(=O)N1CCCCC1)c1cccc(C(OC(=O)N2CCCCC2)c2ccccc2)c1 (stereo not shown)	FM3A	–	48 h	8 µM
COc1cc(C(=O)c2sc3c(OC)cccc3c2N)cc(OC)c1OC	L1210	–	48 h	0.033 µM
COc1ccc(N(C)c2nc(Cl)nc3cccnc23)cc1F	MDA-MB-453	MTS	72 h	0.0042 µM
COc1cc(C(=O)c2cc3c(-c4ccccc4)c(OC)ccc3o2)cc(OC)c1OC	L1210	–	48 h	> 50 µM
C[C@@H]1C[C@H](O)[C@]2(O)O[C@@H]3C[C@@]4(C=O)[C@@H](CC[C@@H]5[C@@H]4CC[C@]4(C)[C@@H](C6=CC(=O)OC6)CC[C@]54O)C[C@H]3O[C@@H]2O1	L6	resazurin	72 h	7.5 µM
CC(C)=CCOc1c2occc2cc2ccc(=O)oc12	COLO 205	MTT	24 h	> 100 µM
COc1cc([C@@H]2c3cc4c(cc3[C@H](O)[C@H]3COC(=O)[C@H]23)OCO4)cc(OC)c1OC	L6	–	–	4 ng/mL
COc1cccc2c1C(=O)c1c(O)c3c(c(O)c1C2=O)C[C@@](O)(C(C)=O)C[C@@H]3O[C@H]1C[C@H](N)[C@H](O)[C@H](C)O1	GISTT1	resazurin	72 h	< 0.07 µM
CC(C(=O)NC1CCCCC1)c1cccc(C(OC(=O)NC2CCCCC2)c2ccccc2)c1 (stereo not shown)	L1210	–	48 h	9.6 µM
COc1ccc2c(c1)NC(=O)CN2c1nc(Cl)nc2c1COC2	MDA-MB-453	MTS	72 h	0.0193 µM
CC(C(=O)N1CCCC1)c1cccc(C(OC(=O)N2CCCC2)c2ccccc2)c1 (stereo not shown)	FM3A	–	48 h	35 µM
Cc1n[nH]cc1-c1cc2nc([C@@H]3CC4CCN3CC4)[nH]c(=O)c2s1	COLO 205	MTT	–	0.0367 µM
CC(C(=O)NC1CCCC1)c1cccc(C(OC(=O)NC2CCCC2)c2ccccc2)c1 (stereo not shown)	L1210	–	48 h	9.8 µM
COc1cc(C(=O)c2sc3ccccc3c2N)cc(OC)c1OC	L1210	–	48 h	0.35 µM
CS(=O)(=O)c1ccc(S(=O)(=O)N2CCc3[nH]c4ccccc4c3C2)cc1	L6	–	–	> 250 µM
C[C@H]1O[C@@H](O[C@H]2[C@@H](O)C[C@H](O[C@H]3[C@@H](O)C[C@H](O[C@H]4CC[C@@]5(C)[C@H](CC[C@@H]6[C@@H]5CC[C@]5(C)[C@@H](C7=CC(=O)OC7)CC[C@]65O)C4)O[C@@H]3C)O[C@@H]2C)C[C@H](O)[C@@H]1O	GISTT1	resazurin	72 h	< 0.16 µM
